Consider ten compounds from PubChem BioAssay AID2152 (The Scripps Research Institute Molecular Screening Center, 2009).

Out of some 2,300 compounds screened, about 25 (1%) were called active. The sample holds actives, similar compounds and a random draw of the others, so the mix is not that of the screen. Values without a mark were called inactive.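 Rule for the calls: active = mean inhibition over three replicate wells above the hit threshold derived in the earlier primary screen (cut at about 45% in these data); inactive = the rest.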

For this assay, the system named is Hepatitis C virus core protein (core106 dimerization). The assay is described as follows: blockers of core106 self-association – biochemical, TR-FRET, triplicate, confirmation (AID 2152).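 Note: 0% = DMSO wells and 100% = unlabelled core106 competitor control.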 The settings on record: TR-FRET GST-/Flag-core106 dimerization, HTRF; at 5 µM; stronger effect = higher value. The procedure, abridged: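 Material: GST- and Flag-tagged HCV core106 peptides, dimerization via antibody TR-FRET. Medium: HEPES/KF buffer, pH 7.45. Doses: one 5 µM dose, 0.5% DMSO. Times: 4 h incubation, 22.5 °C. Detection: TR-FRET, excitation 340 nm, emission 671 and 617 nm. Measure: percent inhibition from emission ratio. Controls: unlabelled core106 and DMSO wells.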
On the technique in general: Time-resolved FRET reads energy transfer from a long-lived donor to a nearby acceptor.
A word on the inhibition: it is the drop in the measured response relative to a control, in per cent. With `Cn1cccc1/C=C1/C(=O)NC(=S)N(Cc2ccc(F)cc2)C1=O`, the inhibition was 64.5% (active).

`COc1ccccc1C(=O)Nc1ccc2c(c1)CC1(C(=O)N(C)C(=O)N(C)C1=O)C1CCCN21` (stereo not given): the inhibition was 7.78%. Take `Cc1ccc(N2C(=O)/C(=C/c3ccc(CN(CCC#N)S(C)(=O)=O)o3)C(=O)NC2=S)cc1C`: the inhibition is -8.42%. The same measure for `CN1C(=O)/C(=C/c2cccn2-c2ccc3ccccc3c2)C(=O)NC1=S`: 9.68%; for `Cc1ccccc1N1C(=O)/C(=C/c2ccco2)C(=O)NC1=S`: 66.3% (active). The same measure for `CCN1C(=O)/C(=C/c2ccc3c(c2)CCN3CCCCl)C(=O)NC1=S`: 15.4%; for `CCOc1cccc(N2C(=O)/C(=C/c3ccco3)C(=O)NC2=S)c1`: 10.6%.

In the case of `COC(=O)[C@@H]1[C@@H](C(=O)OC)C2(c3ccccc3-c3ccccc32)N(c2ccc(Cl)cc2)N1C#N`, the inhibition is 8.69%. Under `O=C1NC(=O)N(Cc2ccc(F)cc2)C(=O)/C1=C\c1ccc(N2CCCC2)cc1` stands 4.49%; under `Cc1ccccc1-n1c(CNc2ccccc2)nc2ccccc2c1=O`, -1.12%.
